Only some compounds are listed: those with a hit (about 3.4% of all), similar ones and a draw of the others.
ANO1 block: blocks the mouse calcium-activated chloride channel TMEM16A; actives 1.2% (n = 310,000); AID 588511; HEK293 TMEM16A/YFP iodide influx fluorescence, ionomycin; normalized B-score (activity score, 25-100; higher = stronger inhibition) at 10 µM;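 active means ratio plate-corrected score three or more library SD toward inhibition, starting fluorescence score within five deviations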;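 further: score derived from kinetic fluorescence span divided by baseline fluorescence per well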
Target sequence (Q8BHY3 whole entry, looked up): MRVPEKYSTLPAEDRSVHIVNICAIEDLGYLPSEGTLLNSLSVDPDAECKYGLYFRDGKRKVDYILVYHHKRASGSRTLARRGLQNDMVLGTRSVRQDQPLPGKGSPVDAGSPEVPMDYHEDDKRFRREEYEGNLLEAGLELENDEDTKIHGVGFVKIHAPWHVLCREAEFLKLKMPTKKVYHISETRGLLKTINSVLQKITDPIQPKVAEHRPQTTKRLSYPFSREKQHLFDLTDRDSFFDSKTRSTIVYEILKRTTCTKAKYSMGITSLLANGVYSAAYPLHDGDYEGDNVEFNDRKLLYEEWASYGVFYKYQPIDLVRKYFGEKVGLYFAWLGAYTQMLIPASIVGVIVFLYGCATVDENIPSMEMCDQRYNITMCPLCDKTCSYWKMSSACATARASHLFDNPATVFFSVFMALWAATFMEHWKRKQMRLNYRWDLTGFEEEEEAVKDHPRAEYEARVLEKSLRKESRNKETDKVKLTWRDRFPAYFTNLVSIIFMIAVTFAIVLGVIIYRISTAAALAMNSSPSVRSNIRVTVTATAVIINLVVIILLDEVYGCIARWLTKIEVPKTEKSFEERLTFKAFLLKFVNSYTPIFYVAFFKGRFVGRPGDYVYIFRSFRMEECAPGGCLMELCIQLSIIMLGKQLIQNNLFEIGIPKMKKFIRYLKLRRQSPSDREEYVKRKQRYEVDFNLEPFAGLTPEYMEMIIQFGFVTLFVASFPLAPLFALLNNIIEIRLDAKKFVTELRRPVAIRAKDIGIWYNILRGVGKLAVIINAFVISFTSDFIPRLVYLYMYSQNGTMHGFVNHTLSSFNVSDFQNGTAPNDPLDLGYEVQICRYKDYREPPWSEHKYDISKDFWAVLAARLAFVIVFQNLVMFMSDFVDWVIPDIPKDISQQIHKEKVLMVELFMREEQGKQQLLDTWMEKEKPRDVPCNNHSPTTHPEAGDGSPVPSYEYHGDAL
MC4R ag barr: activates human MC4R beta-arrestin recruitment; U2OS MC4R beta-arrestin complementation, luminescence; percent of melanotan II response, DMSO zero; P32245; actives 0.98% (n = 360,000); activation, % at 8.9 µM;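 active means activation above a per-plate cutoff, the mean activation of sample wells on that plate plus 3 SD, cut at about 8% in these data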
m5-HT2A agonist: mouse HTR2A agonism via beta-arrestin recruitment; P35363; CHO-K1 mHTR2A beta-arrestin complementation, luminescence; percent of 30 µM serotonin response; activation, % at 7.6 µM; actives 0.66% (n = 360,000); AID 624169;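 active means activation above a run cutoff, the mean activation of all tested compounds plus 3 SD, cut at about 14% in these data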;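 further: 0% = plate median of compound wells and 100% = 30 µM serotonin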
ANO1 activ: mouse TMEM16A channel activation, primary screen | HEK293 TMEM16A/YFP-H148Q/I152L, iodide quench fluorescence; stronger effect = lower value | B-score at 10 µM | Q8BHY3 | AID 623877 | actives 0.3% (n = 340,000);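 active means fluorescence-ratio B-score plate-corrected deviation score at least 3 library SD below zero, with starting fluorescence score within 5 deviations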;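 further: channel opened by trigger with iodide after compound preincubation; score built on the fluorescence ratio of max minus min over baseline; more negative score means more quench and so TMEM16A activation or potentiation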
MIN6 prolif: MIN6 beta-cell proliferation induction | actives 0.29% (n = 330,000) | MIN6 cells proliferation, ATPlite luminescence, 48 h; cells starved in 0.2% serum; 100% = growth in 10% serum | proliferation, % at 10 µM;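 active means compounds whose signal lies at least 3.5 SD above the mean of all wells on their plate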;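 further: 0% = DMSO-treated cells in low-serum medium and 100% = 10% serum control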
MC4R antag cAMP: human MC4R antagonism in cAMP assay; AID 540295; MC4R-expressing cells, MTII-stimulated cAMP, LANCE TR-FRET; actives 0.48% (n = 360,000); P32245; inhibition, % at 6.5 µM;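 active means inhibition above its plate's cutoff, the mean of tested wells on that plate plus 3 SD, cut at about 29% in these data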;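 further: 0% = Melanotan II alone and 100% = Melanotan II plus saturating MCL0020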
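Material – human MC4R-expressing U2OS cells · Repeats – no replicates · Detection – TR-FRET with Eu-cAMP and labeled anti-cAMP, 671 nm · Times – compound 30 min, challenge 1 h, detection 1 h · Compound – single nominal compound dose of 6.5 µM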
MC4R barr conf: human MC4R beta-arrestin agonism confirmation; shares compounds with MC4R ag barr; U2OS MC4R beta-arrestin recruitment, luminescence; scaled DMSO 0%, Melanotan II 100%; activation, % at 8.9 µM; actives 31% (n = 2,400); AID 602192;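 active means mean activation across replicates above the hit cutoff set in the earlier primary screen, cut at about 8% in these data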
MOR-DOR barr ag: activates mu-delta opioid heterodimer, MC4R agonist counter-screen; actives 5.8% (n = 2,400); AID 602194; U2OS PathHunter beta-arrestin, beta-gal luminescence; percent of deltorphin B response, DMSO zero; activation, % at 9.2 µM; shares compounds with MC4R ag barr;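 active means mean activation across replicates exceeds the hit threshold derived in the earlier primary screen, cut at about 18% in these data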;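 further: 100% = deltorphin B at 0.9 µM final and 0% = DMSO alone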
Active calls of the source: *; i = inactive; nt = not tested or not shown.

SMILES	ANO1 block	MC4R ag barr	m5-HT2A agonist	ANO1 activ	MIN6 prolif	MC4R antag cAMP	MC4R barr conf	MOR-DOR barr ag
CCOC(=O)c1c(O)cc(C)cc1Nc1ccccc1	i	-1.3	-7.2	i	-1.6	5.0	nt	nt
COc1ccc(C)cc1NC(=O)CCNC(=O)Cn1cnc2ccccc2c1=O	i	2.6	6.5	i	-3.0	-3.5	nt	nt
COc1ccc(C2CCc3cc(OC)c(OC)cc3C2NC=O)cc1OC (centres undefined)	nt	-0.6	4.7	nt	nt	1.1	nt	nt
Oc1ccccc1N=Cc1c(O)ccc2oc3c(c12)CCCC3	i	14.3*	-16.2	i	-6.6	2.3	8.3*	9.5
Fc1ccc(CSc2ccc(-c3ccc4c(c3)OCO4)nn2)cc1	i	10.9*	0.1	i	0.0	9.6	1.8	7.9
COc1ccc(-c2nsc(SCC(=O)Nc3ccc4c(c3)OCO4)n2)cc1	i	12.4*	2.8	i	0.0	11.5	2.6	5.7
CC(=O)OCC(=O)Nc1ccc(Cl)cc1Cl	i	-2.3	-2.0	i	-0.8	-5.1	nt	nt
O=C(O)c1ccc(N=Cc2c(O)ccc3oc4c(c23)CCCC4)cc1	i	1.9	-2.5	i	-4.0	3.2	nt	nt
CN(C)S(=O)(=O)c1cc(NC(=O)CN2CCN(c3ccc(O)cc3)CC2)ccc1Cl	i	-2.0	-5.8	i	-5.8	-5.3	nt	nt
Cc1cc(CNC(=O)COc2ccc(F)cc2)c2ccccc2n1	i	0.4	8.4	i	0.5	-4.1	nt	nt
O=C(CNC(=O)c1ccc(Br)o1)Nc1cccc(-c2cnc3ccccc3n2)c1	i	16.0*	-0.6	i	-1.3	8.6	-0.4	4.1
Cc1ccc(Cl)cc1N1CCN(S(=O)(=O)c2ccc3[nH]c(=O)ccc3c2)CC1	i	10.2*	-2.5	i	-3.4	6.7	11.2*	3.5
COc1ccc(/C=C/C(=O)c2ccccn2)cc1	i	-3.3	-6.1	i	-1.0	5.5	nt	nt
Cc1cccc(-c2cnc(C(O)Cc3ccccc3)[nH]2)c1 (centres undefined)	nt	1.1	0.8	nt	nt	-1.5	nt	nt
COc1ccc(-c2oc3ccc(-c4cc(OC)c(OC)c(OC)c4)cc3c2C#Cc2ccccn2)cc1	nt	-1.5	-5.4	i	-5.3	13.8	nt	nt
O=C(COC(=O)c1ccccc1Nc1cccc(C(F)(F)F)c1)NCc1ccco1	i	13.0*	-2.3	i	-1.7	-7.2	5.9	9.3
COC(=O)c1sc2ccccc2c1N	i	-1.0	0.3	i	4.6	7.4	nt	nt
OC(CNCCc1ccc(Cl)cc1)COc1ccc2ccccc2c1 (centres undefined)	nt	20.0*	9.8	i	nt	-4.3	14.8*	5.4
Cc1cc(NC(=O)c2noc3c2CCCCC3)nn1Cc1ccc(Cl)cc1	i	11.6*	-0.4	i	-1.5	2.2	2.8	4.7
Cc1cccc(C(=O)Nc2ccc(O)c3c(=O)cc(-c4ccccc4Cl)oc23)c1	i	16.8*	4.0	i	1.1	7.5	0.4	2.9
CC(C)c1ccc(/C=N/NC(=O)CN(c2cccc(Cl)c2Cl)S(C)(=O)=O)cc1	i	22.1*	-2.0	i	-2.0	-0.4	6.0	7.7
COc1ccc([C@H]2C[C@@H](O)[C@H](n3cc(-c4ccc(F)cc4)nn3)CN2CC2CCCCC2)cc1	nt	14.1*	-0.7	nt	nt	18.4	0.6	4.4
COc1ccc(N(C(=O)c2ccco2)C(C(=O)NC2CCCC2)c2cccs2)cc1OC (centres undefined)	i	-1.6	4.3	i	-1.9	14.1	nt	nt
CCOc1ccc(C(=O)NCC(=O)Nc2ncccc2C)cc1OCC	i	-2.0	-9.5	i	0.8	5.6	nt	nt
Cc1cccc(NC(=O)c2nc[nH]c2C(=O)NCCCCCNC(=O)OC(C)(C)C)c1	nt	9.7*	3.8	i	-5.5	6.1	-3.3	9.5
SMILES	ANO1 block	MC4R ag barr	m5-HT2A agonist	ANO1 activ	MIN6 prolif	MC4R antag cAMP	MC4R barr conf	MOR-DOR barr ag
CC(=O)C1=CCC(c2ccc(Cl)cc2)N(S(=O)(=O)c2ccc(C)cc2)C1 (centres undefined)	nt	nt	-2.9	nt	nt	nt	nt	nt
S=c1[nH]c2ccc(Cc3ccc4[nH]c(=S)[nH]c4c3)cc2[nH]1	i	-3.0	-1.9	i	-4.8	10.8	nt	nt
Cc1cccc(NC(=O)COC(=O)c2ccc3c(=O)n4c(nc3c2)CCC4)c1	i	-1.0	0.1	i	1.3	17.3	nt	nt
CCn1cc(/C=C(\NC(=O)c2ccccc2)C(=O)NCCCn2ccnc2)c2ccccc21	nt	0.1	2.9	nt	nt	2.9	nt	nt
COc1cc(/C=C2\NC(=S)N(C)C2=O)ccc1OCc1ccccc1F	i	5.0	7.8	i	0.5	10.5	nt	nt
COc1cc(/C=C/C(=O)/C=C(O)/C=C/c2ccc(O)c(OC)c2)ccc1O	nt	11.9*	-2.4	i	-6.6	7.8	12.3*	5.5
CC1CC(C)CN(S(=O)(=O)c2ccc(C(=O)Nc3sccc3C(N)=O)cc2)C1 (centres undefined)	i	13.5*	-2.5	i	1.1	4.8	13.6*	10.7
Cc1ccc(NC(=O)c2cc(-n3cnnc3)ccc2Cl)cc1	i	-1.4	-1.1	i	-0.9	2.0	nt	nt
CCC(=O)N(Cc1ccco1)c1nc(-c2cc(OC)ccc2OC)cs1	i	9.7*	9.6	i	-2.0	-2.5	9.1*	5.3
O=C(Nc1ccc(N2CCN(c3ccc(O)cc3)CC2)cc1)Oc1ccccc1	i	26.0*	-5.3	i	-2.7	-7.1	-2.7	3.0
CC1CC(C)CN(C(=O)CN2C(=O)NC3(CCCCCCC3)C2=O)C1 (centres undefined)	nt	-1.2	0.6	i	-4.8	10.0	nt	nt
COc1ccc(NC(=O)c2cccc3ccccc23)cc1OC	nt	-1.0	-4.0	nt	nt	9.7	nt	nt
O=[N+]([O-])c1ccc(S(=O)(=O)N2CCN=C2SCc2ccc(F)cc2)cc1	i	10.9*	-0.3	i	0.4	1.9	3.9	7.8
COc1ccc2nc(NC(=O)c3ccc(-n4nc(C)cc4C)cc3)sc2c1	i	19.9*	-1.4	i	-1.3	-1.6	-2.9	7.8
Cc1cc(OCC(O)CN2CCc3ccccc3C2)ccc1Cl (centres undefined)	i	0.0	-9.1	i	-2.6	-3.5	nt	nt
